From ChEMBL document CHEMBL5724801, “EUbOPEN Chemogenomics Library - Multiplex” (2024)
Where “and” joins values, the source holds several entries; their conditions need not be identical. Equal values may be shown once.

Assays:
[1] = tested on: U2OS; experiment: Multiplex assay against U2OS; type: toxicity, cell-based; settings: human
How it was run: (§1)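 Phenotypes for tubulin, mitochondrial mass and membrane permeability are expressed as per cents of healthy-nucleus cells. Cells were stained live at seeding with Hoechst33342, BioTracker Green Microtubule Cytoskeleton Dye, MitoTracker Red and Annexin V Alexa Fluor 680, then imaged after compound addition on a CQ1 microscope at 37°C and 5% CO2. Machine-learning gating in CellPathfinder separated Hoechst high-intensity objects from normal cells, divided normal cells by nuclear state (healthy, pyknosed, fragmented) and divided pyknosed cells into mitotic or apoptotic.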

[2] = tested on: Fibroblast; experiment: Multiplex assay against human fibroblast; type: toxicity, cell-based; how it was run: as §1
[3] = 12 h, 1 µM, compound concentration 1 uM
[4] = 12 h, 10 µM, compound concentration 10 uM
[5] = 24 h, 1 µM, compound concentration 1 uM
[6] = 24 h, 10 µM, compound concentration 10 uM
[7] = 48 h, 1 µM, compound concentration 1 uM
[8] = 48 h, 10 µM, compound concentration 10 uM

CC(C)C[C@H](CO)Nc1nc(S[C@@H](C)c2ccccc2)nc2nc(N)sc12 [AZD-8797]
Population Apoptotic (%) [1, 3]: 83% and 100% | Population Fragmented Nuclei (%) [1, 3]: 20% and 12% | Population Healthy Nuclei (%) [1, 3]: 65% and 82% | Population Hoechst High Intensity Objects (%) [1, 3]: 3% and 0% | Population Membrane Permeable-Phenotype (%) [1, 3]: 5% | Population Mitochondria Different-Phenotype (%) [1, 3]: 1% and 5% | Population Mitotic Cells (%) [1, 3]: 16% and 0% | Population Normal (%) [1, 3]: 96% and 100% | Population Pyknosed Nuclei (%) [1, 3]: 14% and 5% | Population Tubulin-Different-Phenotype (%) [1, 3]: 2% and 3% | Total Cell Count [1, 3]: 177 and 95 | Population Apoptotic (%) [1, 4]: 63% and 78% | Population Fragmented Nuclei (%) [1, 4]: 21% and 9% | Population Healthy Nuclei (%) [1, 4]: 56% and 79% | Population Hoechst High Intensity Objects (%) [1, 4]: 4% and 2% | Population Membrane Permeable-Phenotype (%) [1, 4]: 30% and 10% | Population Mitochondria Different-Phenotype (%) [1, 4]: 12% and 16% | Population Mitotic Cells (%) [1, 4]: 36% and 21% | Population Normal (%) [1, 4]: 95% and 97% | Population Pyknosed Nuclei (%) [1, 4]: 22% and 10% | Total Cell Count [1, 4]: 222 and 135 | Population Apoptotic (%) [1, 5]: 81% and 83% | Population Fragmented Nuclei (%) [1, 5]: 20% and 17% | Population Healthy Nuclei (%) [1, 5]: 68% and 77% | Population Hoechst High Intensity Objects (%) [1, 5]: 1% and 0% | Population Membrane Permeable-Phenotype (%) [1, 5]: 2% and 4% | Population Mitochondria Different-Phenotype (%) [1, 5]: 0% and 2% | Population Mitotic Cells (%) [1, 5]: 18% and 16% | Population Normal (%) [1, 5]: 98% and 100% | Population Pyknosed Nuclei (%) [1, 5]: 10% and 4% | Population Tubulin-Different-Phenotype (%) [1, 5]: 2% and 3% | Total Cell Count [1, 5]: 219 and 121 | Population Apoptotic (%) [1, 6]: 76% and 100% | Population Fragmented Nuclei (%) [1, 6]: 20% and 7% | Population Healthy Nuclei (%) [1, 6]: 58% and 86% | Population Hoechst High Intensity Objects (%) [1, 6]: 3% and 1% | Population Membrane Permeable-Phenotype (%) [1, 6]: 22% and 9% | Population Mitochondria Different-Phenotype (%) [1, 6]: 12% | Population Mitotic Cells (%) [1, 6]: 24% and 0% | Population Normal (%) [1, 6]: 96% and 98% | Population Tubulin-Different-Phenotype (%) [1, 6]: 13% and 6% | Total Cell Count [1, 6]: 245 and 156 | Population Apoptotic (%) [1, 7]: 94% and 100% | Population Fragmented Nuclei (%) [1, 7]: 18% and 15% | Population Healthy Nuclei (%) [1, 7]: 69% and 77% | Population Hoechst High Intensity Objects (%) [1, 7]: 2% | Population Membrane Permeable-Phenotype (%) [1, 7]: 6% and 2% | Population Mitochondria Different-Phenotype (%) [1, 7]: 0% and 2% | Population Mitotic Cells (%) [1, 7]: 5% and 0% | Population Normal (%) [1, 7]: 97% | Population Pyknosed Nuclei (%) [1, 7]: 11% and 6% | Population Tubulin-Different-Phenotype (%) [1, 7]: 2% | Total Cell Count [1, 7]: 352 and 181 | Population Apoptotic (%) [1, 8]: 90% and 96% | Population Fragmented Nuclei (%) [1, 8]: 26% and 12% | Population Healthy Nuclei (%) [1, 8]: 54% and 74% | Population Hoechst High Intensity Objects (%) [1, 8]: 4% and 3% | Population Membrane Permeable-Phenotype (%) [1, 8]: 20% and 11% | Population Mitochondria Different-Phenotype (%) [1, 8]: 10% and 5% | Population Mitotic Cells (%) [1, 8]: 9% and 3% | Population Normal (%) [1, 8]: 95% and 96% | Population Pyknosed Nuclei (%) [1, 8]: 19% and 12% | Population Tubulin-Different-Phenotype (%) [1, 8]: 14% and 4% | Total Cell Count [1, 8]: 296 and 218 | Population Apoptotic (%) [2, 3]: 25% and 31% | Population Fragmented Nuclei (%) [2, 3]: 23% and 22% | Population Healthy Nuclei (%) [2, 3]: 62% and 55% | Population Hoechst High Intensity Objects (%) [2, 3]: 1% and 4% | Population Mitochondria Different-Phenotype (%) [2, 3]: 3% and 6% | Population Mitotic Cells (%) [2, 3]: 75% and 68% | Population Normal (%) [2, 3]: 98% and 95% | Population Pyknosed Nuclei (%) [2, 3]: 13% and 21% | Population Tubulin-Different-Phenotype (%) [2, 3]: 23% and 46% | Total Cell Count [2, 3]: 146 and 92 | Population Apoptotic (%) [2, 4]: 38% and 36% | Population Fragmented Nuclei (%) [2, 4]: 18% and 36% | Population Healthy Nuclei (%) [2, 4]: 64% and 41% | Population Hoechst High Intensity Objects (%) [2, 4]: 3% and 5% | Population Membrane Permeable-Phenotype (%) [2, 4]: 0% and 10% | Population Mitotic Cells (%) [2, 4]: 61% and 64% | Population Normal (%) [2, 4]: 96% and 94% | Population Pyknosed Nuclei (%) [2, 4]: 17% and 21% | Population Tubulin-Different-Phenotype (%) [2, 4]: 46% and 66% | Total Cell Count [2, 4]: 156 and 122 | Population Apoptotic (%) [2, 5]: 44% and 31% | Population Fragmented Nuclei (%) [2, 5]: 15% and 29% | Population Healthy Nuclei (%) [2, 5]: 69% and 54% | Population Hoechst High Intensity Objects (%) [2, 5]: 1% and 0% | Population Mitochondria Different-Phenotype (%) [2, 5]: 1% and 3% | Population Mitotic Cells (%) [2, 5]: 55% and 68% | Population Normal (%) [2, 5]: 98% and 99% | Population Pyknosed Nuclei (%) [2, 5]: 14% and 15% | Population Tubulin-Different-Phenotype (%) [2, 5]: 24% and 46% | Total Cell Count [2, 5]: 124 and 103 | Population Apoptotic (%) [2, 6]: 57% and 33% | Population Fragmented Nuclei (%) [2, 6]: 21% and 42%
